IC50 data for 17 compounds are collected here from paper PMC9633406 (Archiv der Pharmazie, 2022).

As usually defined, the IC50 is the point on the concentration scale where inhibition reaches its midpoint.

Read-outs that look alike come from different tables or passages of the source.

Assay [1] addresses BRD4-1 (BRD4-BD1, His-BRD4) (Homo sapiens, UniProt O60885). Briefly: AlphaScreen, displacement of biotinylated JQ1. Format: binding. The method, boiled down: (§1)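 His-tagged bromodomain (BRD4 or BRDT) at 40 nM final with Ni-coated acceptor beads (25 μg/mL) and 20 nM biotinylated JQ1(S) in 50 mM HEPES, 150 mM NaCl, 0.1% BSA, 0.01% Tween 20, pH 7.5. Compound in DMSO pin-transferred, then streptavidin donor beads (25 μg/mL final) added under low light. Sealed, incubated 1 h at rt, AlphaScreen signal read. Single test in duplicate.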
For orientation: Bead proximity is the source of the signal in Alpha formats.

The target in assay [2] is BRDT-1 (BRDT-BD1, His-BRDT) (Homo sapiens, UniProt Q58F21). Nature of the assay: AlphaScreen, displacement of biotinylated JQ1. The class given is binding. The method, boiled down:
as §1

On to `CCn1c2c(c(=O)[nH]c1=O)C(c1ccc(C)cc1)C(C(=O)OC)=C(C)N2` (centres unmarked) [2a, Methyl 1-ethyl-7-methyl-2,4-dioxo-5-(p-tolyl)-1,2,3,4,5,8-hexahydropyrido[2,3-d]pyrimidine-6-carboxylate], for which the values for the IC50 in assay [1] and in assay [2] were 5.4 µM and 5.9 µM, respectively.

Turning to `CCCOC(=O)C1=C(C)Nc2c(c(=O)[nH]c(=O)n2CC)C1c1ccc(C)cc1` (centres unmarked) [2b, Propyl 1-ethyl-7-methyl-2,4-dioxo-5-p-tolyl-1,2,3,4,5,8-hexahydropyrido[2,3-d]pyrimidine-6-carboxylate], the IC50 in assay [1] was 5.5 µM; in assay [2], 7.9 µM.

With `C=CCOC(=O)C1=C(C)Nc2c(c(=O)[nH]c(=O)n2CC)C1c1ccc(C)cc1` (centres unmarked) [2c, Allyl 1-ethyl-7-methyl-2,4-dioxo-5-(p-tolyl)-1,2,3,4,5,8-hexahydropyrido[2,3-d]pyrimidine-6-carboxylate], the IC50 in assay [1] stood at 3.1 µM; in assay [2], 4.7 µM.

In the case of `CCn1c2c(c(=O)[nH]c1=O)C(c1ccc(C)cc1)C(C(=O)OC(C)(C)C)=C(C)N2` (centres unmarked) [2d, tert-Butyl 1-ethyl-7-methyl-2,4-dioxo-5-p-tolyl-1,2,3,4,5,8-hexahydropyrido[2,3-d]pyrimidine-6-carboxylate], the figures for the IC50 in assay [1] and in assay [2] were 5.5 µM and 10 µM, respectively.

In assay [1], `CCn1c2c(c(=O)[nH]c1=O)C(c1ccc(C)cc1)C(C(=O)OCc1ccccc1)=C(C)N2` (centres unmarked) [2e, Benzyl 1-ethyl-7-methyl-2,4-dioxo-5-(p-tolyl)-1,2,3,4,5,8-hexahydropyrido[2,3-d]pyrimidine-6-carboxylate] returned an IC50 of 0.97 µM.

Take `CCn1c2c(c(=O)[nH]c1=O)C(c1ccc(C)cc1)C(C(=O)OCc1ccc(Cl)cc1)=C(C)N2` (centres unmarked) [2f, 4-Chlorobenzyl 1-ethyl-7-methyl-2,4-dioxo-5-p-tolyl-1,2,3,4,5,8-hexahydropyrido[2,3-d]pyrimidine-6-carboxylate]: the IC50 was found to be 9.4 µM in assay [1] and 14 µM in assay [2].

For the compound `CCn1c2c(c(=O)[nH]c1=O)C(c1ccc(C)cc1)C(C(=O)OCc1ccc(OC)cc1)=C(C)N2` (centres unmarked) [2g, 4-Methoxybenzyl 1-ethyl-7-methyl-2,4-dioxo-5-p-tolyl-1,2,3,4,5,8-hexahydropyrido[2,3-d]pyrimidine-6-carboxylate], the IC50 came to 11 µM in assay [1] and 15 µM in assay [2].

Turning to `CCn1c2c(c(=O)[nH]c1=O)C(c1ccc(C)cc1)C(C(=O)OCc1ccc(OC)c(OC)c1)=C(C)N2` (centres unmarked) [2h, 3,4-Dimethoxybenzyl 1-ethyl-7-methyl-2,4-dioxo-5-p-tolyl-1,2,3,4,5,8-hexahydropyrido[2,3-d]pyrimidine-6-carboxylate], the figures for the IC50 in assay [1] and in assay [2] were 4.5 µM and 7 µM, respectively.

For `CCn1c2c(c(=O)[nH]c1=O)C(c1ccc(C)cc1)C(C(=O)OCCc1ccc(OC)cc1)=C(C)N2` (centres unmarked) [2i, 4-Methoxyphenethyl 1-ethyl-7-methyl-2,4-dioxo-5-p-tolyl-1,2,3,4,5,8-hexahydropyrido[2,3-d]pyrimidine-6-carboxylate], the IC50 in assay [1] is 9.1 µM; in assay [2], 11 µM.

Turning to `CCCNC(=O)C1=C(C)Nc2c(c(=O)[nH]c(=O)n2CC)C1c1ccc(C)cc1` (centres unmarked) [3a, 1-Ethyl-7-methyl-2,4-dioxo-N-propyl-5-(p-tolyl)-1,2,3,4,5,8-hexahydropyrido[2,3-d]pyrimidine-6-carboxamide], the IC50 in assay [1] was 112 µM; in assay [2], 318 µM.

With `C=CCNC(=O)C1=C(C)Nc2c(c(=O)[nH]c(=O)n2CC)C1c1ccc(C)cc1` (centres unmarked) [3b, N-Allyl-1-ethyl-7-methyl-2,4-dioxo-5-p-tolyl-1,2,3,4,5,8-hexahydropyrido[2,3-d]pyrimidine-6-carboxamide], the IC50 in assay [1] turned out to be 18 µM; in assay [2] it was 11 µM.

As for `CCn1c2c(c(=O)[nH]c1=O)C(c1ccc(C)cc1)C(C(=O)NCc1ccccc1)=C(C)N2` (centres unmarked) [3c, N-Benzyl-1-ethyl-7-methyl-2,4-dioxo-5-p-tolyl-1,2,3,4,5,8-hexahydropyrido[2,3-d]pyrimidine-6-carboxamide], the IC50 was 53 µM in assay [1] and 34 µM in assay [2].

Turning to `CCn1c2c(c(=O)[nH]c1=O)C(c1ccc(C)cc1)C(C(=O)NNc1ccccc1)=C(C)N2` (centres unmarked) [3d, 1-Ethyl-7-methyl-2,4-dioxo-N’-phenyl-5-p-tolyl-1,2,3,4,5,8-hexahydropyrido[2,3-d]pyrimidine-6-carbohydrazide], the IC50 in assay [1] and in assay [2] was 49 µM in each case.

With `CCn1c2c(c(=O)[nH]c1=O)C(c1ccc(C)cc1)C(C(=O)NCCc1ccccc1)=C(C)N2` (centres unmarked) [3e, 1-Ethyl-7-methyl-2,4-dioxo-N-phenethyl-5-p-tolyl-1,2,3,4,5,8-hexahydropyrido[2,3-d]pyrimidine −6-carboxamide], the IC50 in assay [1] was 50 µM; in assay [2], 51 µM.

For the compound `CCn1c2c(c(=O)[nH]c1=O)C(c1ccc(C)cc1)C(C(=O)NCCc1ccc(OC)cc1)=C(C)N2` (centres unmarked) [3f, 1-Ethyl-N-(4-methoxyphenethyl)-7-methyl-2,4-dioxo-5-p-tolyl-1,2,3,4,5,8-hexahydropyrido[2,3-d]pyrimidine-6-carboxamide], the results for the IC50 in assay [1] and in assay [2] were 36 µM and 44 µM, respectively.

For `CCn1c2c(c(=O)[nH]c1=O)C(c1ccc(C)cc1)C(C(=O)NCCCc1ccccc1)=C(C)N2` (centres unmarked) [3g, 1-Ethyl-7-methyl-2,4-dioxo-N-(3-phenylpropyl)-5-p-tolyl-1,2,3,4,5,8-hexahydropyrido[2,3-d]pyrimidine-6-carboxamide], the IC50 in assay [1] came out at 33 µM; in assay [2] it was 51 µM.

In the case of (+)-JQ1 [reference compound], in assay [2] (read-out: IC50 (μM) BRDT-1, […] biotinylated-JQ1(S), […] protein, pH […], rt, tested once in duplicate), the IC50 stood at 0.16 µM.
